# Reference: ChEMBL document CHEMBL4689842, “EUbOPEN Chemogenomics Library wave 1” (2021)
# Test system: HEK-293T
# Test: Multiplex assay against HEK293T;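 for Population Tubulin-Different-Phenotype (%): share of the cells with healthy nuclei that show this phenotype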
# Assay type: toxicity, cell-based
# Conditions: human
# Outline: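 Values for tubulin, mitochondrial-mass and membrane-permeability phenotypes are per cents of cells with healthy nuclei. These cells were identified by CellPathfinder machine-learning gating of live cells that had been stained at seeding with Hoechst33342, BioTracker Green Microtubule Cytoskeleton Dye, MitoTracker Red and Annexin V Alexa Fluor 680 and imaged on a CQ1 microscope at 37°C and 5% CO2 after compound addition. The gating first set Hoechst high-intensity objects apart from normal cells, then split normal cells into healthy, pyknosed or fragmented nuclei, and pyknosed cells into mitotic or apoptotic.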
# [1] = 12 h, 1 µM, compound concentration 1 uM, replicate 1
# [2] = 12 h, 1 µM, compound concentration 1 uM, replicate 2
# [3] = 12 h, 10 µM, compound concentration 10 uM, replicate 1
# [4] = 12 h, 10 µM, compound concentration 10 uM, replicate 2
# [5] = 24 h, 1 µM, compound concentration 1 uM, replicate 1
# [6] = 24 h, 1 µM, compound concentration 1 uM, replicate 2
# [7] = 24 h, 10 µM, compound concentration 10 uM, replicate 1
# [8] = 24 h, 10 µM, compound concentration 10 uM, replicate 2
# [9] = 48 h, 1 µM, compound concentration 1 uM, replicate 1
# [10] = 48 h, 1 µM, compound concentration 1 uM, replicate 2
# [11] = 48 h, 10 µM, compound concentration 10 uM, replicate 1
# [12] = 48 h, 10 µM, compound concentration 10 uM, replicate 2
smiles,measurement,setting,value
C=CCn1c(=O)c2cnc(Nc3ccc(N4CCN(C)CC4)cc3)nc2n1-c1cccc(C(C)(C)O)n1 [ADAVOSERTIB],Population Apoptotic (%),[1],16%
same,Population Fragmented Nuclei (%),[1],23%
same,Population Healthy Nuclei (%),[1],36%
same,Population Hoechst High Intensity Objects (%),[1],14%
same,Population Membrane Permeable-Phenotype (%),[1],4%
same,Population Mitochondria Different-Phenotype (%),[1],3%
same,Population Mitotic Cells (%),[1],83%
same,Population Normal (%),[1],85%
same,Population Pyknosed Nuclei (%),[1],39%
same,Population Tubulin-Different-Phenotype (%),[1],2%
same,Total Cell Count,[1],606
same,Population Apoptotic (%),[2],13%
same,Population Fragmented Nuclei (%),[2],7%
same,Population Healthy Nuclei (%),[2],62%
same,Population Hoechst High Intensity Objects (%),[2],3%
same,Population Membrane Permeable-Phenotype (%),[2],3%
same,Population Mitochondria Different-Phenotype (%),[2],16%
same,Population Mitotic Cells (%),[2],86%
same,Population Normal (%),[2],96%
same,Population Pyknosed Nuclei (%),[2],30%
same,Population Tubulin-Different-Phenotype (%),[2],15%
same,Total Cell Count,[2],1183
same,Population Apoptotic (%),[3],12%
same,Population Fragmented Nuclei (%),[3],20%
same,Population Healthy Nuclei (%),[3],22%
same,Population Hoechst High Intensity Objects (%),[3],17%
same,Population Membrane Permeable-Phenotype (%),[3],16%
same,Population Mitochondria Different-Phenotype (%),[3],16%
same,Population Mitotic Cells (%),[3],87%
same,Population Normal (%),[3],82%
same,Population Pyknosed Nuclei (%),[3],56%
same,Population Tubulin-Different-Phenotype (%),[3],47%
same,Total Cell Count,[3],637
same,Population Apoptotic (%),[4],9%
same,Population Fragmented Nuclei (%),[4],15%
same,Population Healthy Nuclei (%),[4],27%
same,Population Hoechst High Intensity Objects (%),[4],2%
same,Population Membrane Permeable-Phenotype (%),[4],4%
same,Population Mitochondria Different-Phenotype (%),[4],32%
same,Population Mitotic Cells (%),[4],90%
same,Population Normal (%),[4],97%
same,Population Tubulin-Different-Phenotype (%),[4],70%
same,Total Cell Count,[4],1182
same,Population Apoptotic (%),[5],17%
same,Population Fragmented Nuclei (%),[5],22%
same,Population Healthy Nuclei (%),[5],46%
same,Population Hoechst High Intensity Objects (%),[5],9%
same,Population Membrane Permeable-Phenotype (%),[5],6%
same,Population Mitochondria Different-Phenotype (%),[5],5%
same,Population Mitotic Cells (%),[5],82%
same,Population Normal (%),[5],90%
same,Population Pyknosed Nuclei (%),[5],30%
same,Population Tubulin-Different-Phenotype (%),[5],6%
same,Total Cell Count,[5],590
same,Population Apoptotic (%),[6],16%
same,Population Fragmented Nuclei (%),[6],7%
same,Population Healthy Nuclei (%),[6],58%
same,Population Hoechst High Intensity Objects (%),[6],4%
same,Population Membrane Permeable-Phenotype (%),[6],5%
same,Population Mitochondria Different-Phenotype (%),[6],14%
same,Population Mitotic Cells (%),[6],83%
same,Population Normal (%),[6],95%
same,Population Pyknosed Nuclei (%),[6],33%
same,Population Tubulin-Different-Phenotype (%),[6],32%
same,Total Cell Count,[6],1164
same,Population Apoptotic (%),[7],21%
same,Population Fragmented Nuclei (%),[7],27%
same,Population Healthy Nuclei (%),[7],26%
same,Population Hoechst High Intensity Objects (%),[7],18%
same,Population Membrane Permeable-Phenotype (%),[7],12%
same,Population Mitochondria Different-Phenotype (%),[7],32%
same,Population Mitotic Cells (%),[7],78%
same,Population Normal (%),[7],81%
same,Population Pyknosed Nuclei (%),[7],46%
same,Population Tubulin-Different-Phenotype (%),[7],56%
same,Total Cell Count,[7],609
same,Population Apoptotic (%),[8],20%
same,Population Fragmented Nuclei (%),[8],15%
same,Population Healthy Nuclei (%),[8],39%
same,Population Hoechst High Intensity Objects (%),[8],3%
same,Population Membrane Permeable-Phenotype (%),[8],3%
same,Population Mitochondria Different-Phenotype (%),[8],53%
same,Population Mitotic Cells (%),[8],79%
same,Population Normal (%),[8],96%
same,Population Pyknosed Nuclei (%),[8],44%
same,Population Tubulin-Different-Phenotype (%),[8],80%
same,Total Cell Count,[8],1042
O=C(Nc1ccc(Cl)cc1)Nc1cccc(-c2cccc(N3CCCC3)n2)c1,Population Apoptotic (%),[1],51%
same,Population Fragmented Nuclei (%),[1],10%
same,Population Hoechst High Intensity Objects (%),[1],12%
same,Population Membrane Permeable-Phenotype (%),[1],2%
same,Population Mitochondria Different-Phenotype (%),[1],63%
same,Population Mitotic Cells (%),[1],48%
same,Population Normal (%),[1],87%
same,Population Pyknosed Nuclei (%),[1],45%
same,Population Tubulin-Different-Phenotype (%),[1],46%
same,Population Apoptotic (%),[2],17%
same,Population Fragmented Nuclei (%),[2],5%
same,Population Healthy Nuclei (%),[2],43%
same,Population Hoechst High Intensity Objects (%),[2],5%
same,Population Membrane Permeable-Phenotype (%),[2],16%
same,Population Mitochondria Different-Phenotype (%),[2],6%
same,Population Mitotic Cells (%),[2],82%
same,Population Normal (%),[2],94%
same,Population Pyknosed Nuclei (%),[2],51%
same,Population Tubulin-Different-Phenotype (%),[2],17%
same,Population Apoptotic (%),[3],85%
same,Population Fragmented Nuclei (%),[3],31%
same,Population Healthy Nuclei (%),[3],2%
same,Population Hoechst High Intensity Objects (%),[3],32%
same,Population Membrane Permeable-Phenotype (%),[3],66%
same,Population Mitochondria Different-Phenotype (%),[3],0%
same,Population Mitotic Cells (%),[3],14%
same,Population Normal (%),[3],68%
same,Population Pyknosed Nuclei (%),[3],65%
same,Population Tubulin-Different-Phenotype (%),[3],33%
same,Population Apoptotic (%),[4],46%
same,Population Fragmented Nuclei (%),[4],7%
same,Population Healthy Nuclei (%),[4],14%
same,Population Hoechst High Intensity Objects (%),[4],9%
same,Population Membrane Permeable-Phenotype (%),[4],70%
same,Population Mitochondria Different-Phenotype (%),[4],10%
same,Population Mitotic Cells (%),[4],53%
same,Population Normal (%),[4],90%
same,Population Pyknosed Nuclei (%),[4],78%
same,Population Tubulin-Different-Phenotype (%),[4],60%
same,Population Apoptotic (%),[5],49%
same,Population Fragmented Nuclei (%),[5],9%
same,Population Healthy Nuclei (%),[5],47%
same,Population Hoechst High Intensity Objects (%),[5],11%
same,Population Membrane Permeable-Phenotype (%),[5],9%
same,Population Mitochondria Different-Phenotype (%),[5],38%
same,Population Mitotic Cells (%),[5],50%
same,Population Normal (%),[5],88%
same,Population Pyknosed Nuclei (%),[5],43%
same,Population Tubulin-Different-Phenotype (%),[5],37%
same,Population Apoptotic (%),[6],9%
same,Population Fragmented Nuclei (%),[6],8%
same,Population Healthy Nuclei (%),[6],60%
same,Population Hoechst High Intensity Objects (%),[6],3%
same,Population Membrane Permeable-Phenotype (%),[6],24%
same,Population Mitochondria Different-Phenotype (%),[6],2%
same,Population Mitotic Cells (%),[6],90%
same,Population Normal (%),[6],96%
same,Population Pyknosed Nuclei (%),[6],30%
same,Population Tubulin-Different-Phenotype (%),[6],28%
same,Population Apoptotic (%),[7],85%
same,Population Fragmented Nuclei (%),[7],43%
same,Population Healthy Nuclei (%),[7],6%
same,Population Hoechst High Intensity Objects (%),[7],45%
same,Population Membrane Permeable-Phenotype (%),[7],0%
same,Population Mitochondria Different-Phenotype (%),[7],50%
same,Population Mitotic Cells (%),[7],14%
same,Population Normal (%),[7],54%
same,Population Pyknosed Nuclei (%),[7],50%
same,Population Tubulin-Different-Phenotype (%),[7],66%
same,Population Apoptotic (%),[8],56%
same,Population Fragmented Nuclei (%),[8],8%
same,Population Healthy Nuclei (%),[8],14%
same,Population Hoechst High Intensity Objects (%),[8],30%
same,Population Membrane Permeable-Phenotype (%),[8],43%
same,Population Mitochondria Different-Phenotype (%),[8],12%
same,Population Mitotic Cells (%),[8],43%
same,Population Normal (%),[8],69%
same,Population Pyknosed Nuclei (%),[8],76%
same,Population Tubulin-Different-Phenotype (%),[8],56%
same,Population Apoptotic (%),[9],47%
same,Population Fragmented Nuclei (%),[9],11%
same,Population Healthy Nuclei (%),[9],57%
same,Population Hoechst High Intensity Objects (%),[9],9%
same,Population Membrane Permeable-Phenotype (%),[9],5%
same,Population Mitochondria Different-Phenotype (%),[9],14%
same,Population Mitotic Cells (%),[9],52%
same,Population Normal (%),[9],90%
same,Population Pyknosed Nuclei (%),[9],30%
same,Population Tubulin-Different-Phenotype (%),[9],38%
same,Population Apoptotic (%),[10],7%
same,Population Fragmented Nuclei (%),[10],5%
same,Population Healthy Nuclei (%),[10],82%
same,Population Hoechst High Intensity Objects (%),[10],2%
same,Population Membrane Permeable-Phenotype (%),[10],26%
same,Population Mitochondria Different-Phenotype (%),[10],0%
same,Population Mitotic Cells (%),[10],92%
same,Population Normal (%),[10],97%
same,Population Pyknosed Nuclei (%),[10],11%
same,Population Tubulin-Different-Phenotype (%),[10],19%
same,Population Apoptotic (%),[11],80%
same,Population Fragmented Nuclei (%),[11],61%
same,Population Healthy Nuclei (%),[11],7%
same,Population Hoechst High Intensity Objects (%),[11],40%
same,Population Membrane Permeable-Phenotype (%),[11],25%
same,Population Mitochondria Different-Phenotype (%),[11],50%
same,Population Mitotic Cells (%),[11],19%
same,Population Normal (%),[11],59%
same,Population Pyknosed Nuclei (%),[11],30%
same,Population Tubulin-Different-Phenotype (%),[11],87%
same,Population Apoptotic (%),[12],52%
same,Population Fragmented Nuclei (%),[12],22%
same,Population Healthy Nuclei (%),[12],22%
same,Population Hoechst High Intensity Objects (%),[12],26%
same,Population Membrane Permeable-Phenotype (%),[12],72%
same,Population Mitochondria Different-Phenotype (%),[12],6%
same,Population Mitotic Cells (%),[12],47%
same,Population Normal (%),[12],73%
same,Population Pyknosed Nuclei (%),[12],54%
same,Population Tubulin-Different-Phenotype (%),[12],79%
